# Screens: PubChem BioAssay, Broad Institute
# Only some compounds are listed: those with a hit (about 1.6% of all), similar ones and a draw of the others.
# S100A4 inh HTS – inhibitors of S100A4-myosin IIA peptide binding, primary screen, biochemical, fluorescence polarization, TAMRA-MyoIIA peptide | Protein S100-A4 (Homo sapiens), P26447 | inhibition, % at 10.7 µM | 360,000 compounds, 0.14% hits | AID 652163, 2013;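 active = mean inhibition of at least 70% across replicates, with every replicate also reaching that level; inconclusive = mean inhibition reaches 70% but some replicates fall short; inactive = mean inhibition below 70%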
# Target sequence (P26447 whole entry, looked up): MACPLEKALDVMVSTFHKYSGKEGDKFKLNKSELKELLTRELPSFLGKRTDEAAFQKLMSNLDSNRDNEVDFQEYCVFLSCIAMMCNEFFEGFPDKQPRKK
#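 Compound dosing: one dose per compound; test system: human S100A4 monomer with TAMRA-labelled myosin IIA peptide; probe or stimulus: TAMRA-labelled myosin IIA heavy-chain peptide probe, 5 nM; medium: HEPES buffer with Ca2+, pH 7.2; schedule: 5 min incubation before reading; benchmarks: neutral control DMSO, positive control TFP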
# PvdQ inh – P. aeruginosa PvdQ acylase inhibitors, primary screen, biochemical, fluorescence, plate reader and imaging, single point. PvdQ acylase [Pseudomonas aeruginosa LESB58]. purified PvdQ acylase. inhibition, % at 10 µM. 340,000 compounds, 0.063% hits. AID 488965, 2010; in the data active = inhibition above about 30%, passing the limit was not always enough; inconclusive = no clear call, values can overlap the other calls;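 note: 0% = vehicle neutral wells and 100% = reference inhibitor wells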
# dFosB act – activators of delta FosB homodimer, primary screen, biochemical, fluorescence polarization, TAMRA-CDK5 oligo, single point | 340,000 compounds, 0.99% hits | Protein FosB (Mus musculus), P13346 | purified delta FosB; percent of positive-control signal above neutral wells | activation, % at 25 µM;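 active = mean activation above about 17%, with every replicate also reaching it, limit read from the data, passing the limit was not always enough; inconclusive = only one of the two conditions met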
# Target sequence (P13346 whole entry, looked up): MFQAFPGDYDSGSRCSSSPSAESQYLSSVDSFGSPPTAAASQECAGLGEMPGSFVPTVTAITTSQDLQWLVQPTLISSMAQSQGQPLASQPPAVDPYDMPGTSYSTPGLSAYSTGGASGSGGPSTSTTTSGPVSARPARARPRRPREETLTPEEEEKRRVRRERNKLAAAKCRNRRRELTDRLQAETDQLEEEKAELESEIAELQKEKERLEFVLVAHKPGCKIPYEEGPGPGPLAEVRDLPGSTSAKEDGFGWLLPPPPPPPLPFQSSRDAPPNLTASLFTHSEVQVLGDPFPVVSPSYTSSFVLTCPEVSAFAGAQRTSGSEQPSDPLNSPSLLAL
# SR-BI uptake up – activators of SR-BI mediated DiI-HDL uptake, primary screen, ldlA[mSR-BI] CHO cells, DiI fluorescence; activation, % at 12.5 µM; AID 504775, 2011; 3 h; 100 = double the neutral-control signal; 320,000 compounds, 0.096% hits;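 active = mean replicate activation of at least 60% and every replicate at or above 60%; inconclusive = mean or all-replicate condition met, but not both; inactive = mean below 60% and not all replicates reaching 60%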;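 note: 0% = median plate neutral-control signal and 100% = twice that signal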
#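 material = CHO ldlA[mSR-BI] cells | medium = Ham's F12 with 0.5% BSA, HEPES 25 mM, pH 7.4 | reagent = fluorescent DiI-HDL, 10 µg/mL final | compound dosing = single-point compound dose | incubation = 3 h, 37 °C | measured by = bottom-read fluorescence, 550/595 nm | measure = HDL uptake via cellular fluorescence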
# SR-BI DiI inh – inhibitors of SR-BI mediated HDL lipid uptake, primary screen, ldlA[mSR-BI] cells, fluorescence, single point | Scavenger receptor class B member 1 (Mus musculus), Q61009 | AID 488896, 2010 | inhibition, % at 12.5 µM | 320,000 compounds, 0.96% hits | ldlA[mSR-BI] CHO cells, DiI-HDL uptake fluorescence, 3 h;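 active = mean replicate inhibition of at least 70% and a set share of replicates each scoring 70 or more; inconclusive = meets just one of the two criteria; inactive = fails both criteria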;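 note: 0% = median of neutral control wells and 100% = median of positive control wells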
# RAD54 branch – inhibitors of human RAD54 branch migration, primary screen, biochemical, fluorescence, single point | RAD54 Holliday junction branch migration, FAM/BHQ fluorescence | inhibition, % at 10.4 µM | 360,000 compounds, 0.14% hits | AID 602329, 2012;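 active = mean normalized replicate activity at least 40 and at least half of replicates scoring 40 or more; inconclusive = only one of the two criteria met; inactive = mean below 40 and under half of replicates reaching 40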;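 note: 0% = median of neutral control wells and 100% = median of positive control wells; inhibitors cause a drop in the FAM fluorescence signal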
# An asterisk follows results filed as active; ? = inconclusive; / = no result shown.
SMILES,S100A4 inh HTS,PvdQ inh,dFosB act,SR-BI uptake up,SR-BI DiI inh,RAD54 branch
C=CCNc1nc(-c2cccc(OC)c2O)nc2ccccc12,/,5.0,2.5,-75.9,75.9*,0.5
COc1ccc(NC(=S)Nc2cccc(C(C)=O)c2)cc1OC,-5.4,-10.2,1.4,-73.4,73.4*,/
COc1ccc(CN(C)C[C@H]2OCCCC[C@H](C)Oc3ccc(NC(=O)CCC(F)(F)F)cc3C(=O)N([C@H](C)CO)C[C@@H]2C)cc1,-12.9,/,/,/,/,-2.3
CC(=O)c1c(C)[nH]c(C(=O)Nc2ccc(Cl)c(S(=O)(=O)N3CCOCC3)c2)c1C,/,-1.4,-24.2,-79.4,79.4*,/
Cc1ccc(S(=O)(=O)N(C)C[C@H]2OCCCC[C@H](C)Oc3ccc(NC(=O)Nc4c(C)noc4C)cc3C(=O)N([C@H](C)CO)C[C@@H]2C)cc1,22.2,/,/,/,/,5.1
CCC(=O)N1CC[C@@H]2[C@H](CO)Nc3ccc(C#Cc4ccccc4)cc3[C@@H]21,4.2,/,/,/,/,-2.8
Cc1cccc(Nc2nc(N)c([N+](=O)[O-])c(NCc3ccccc3)n2)c1,-2.3,-11.0,39.1*,-12.5,12.5,2.5
CCN1CCCC1CNC(=O)c1ccc2c(c1)NC(=O)/C(=C\c1ccc(C)cc1)S2 (centres undefined),-3.1,-9.8,39.2*,-25.4,25.4,17.6
COc1c(Cl)cc(Cl)cc1/C=N/NC(=O)c1nnn(-c2nonc2N)c1CN1CCC(C)CC1,-2.0,-0.9,-1.5,2.6,-2.6,4.3
Cc1cnnc2ccc3c(no[n+]3[O-])c12,/,-5.2,-4.2,16.1,-16.1,/
COc1cc(C(=O)Nc2ccc(Cl)c(C(F)(F)F)c2)cc(OC)c1OC,/,-18.3,-20.2,-58.5,58.5,-5.6
C[C@@H]1CN([C@H](C)CO)C(=O)c2cc(NC(=O)Nc3cccc4ccccc34)ccc2O[C@H]1CN(C)Cc1ccncc1,-5.3,/,/,/,/,11.9
CCCCOn1c(C)c(C(C)=O)c2c3no[n+]([O-])c3ccc21,-6.8,-7.6,-5.3,-77.7,77.7*,3.9
COc1cc(/C=C(\C#N)c2nc3ccccc3[nH]2)c([N+](=O)[O-])cc1OCc1ccccc1,/,-5.1,1.3,-84.9,84.9*,1.3
O=C1C=CC(=O)N1c1ccc(Nc2ccccc2)cc1,-5.1,5.9,1.5,-34.0,34.0,-4.9
CC(C)OC(=O)Nc1ccc2c(c1)N(C(=O)CCN1CCOCC1)c1ccccc1CC2,6.6,-8.9,-11.1,62.7*,-62.7,/
O=C(NCc1cccnc1)c1cc2nc(-c3ccc4c(c3)OCO4)cc(C(F)(F)F)n2n1,-3.6,-0.7,-14.4,/,/,/
COc1cc(C(=O)COC(=O)c2cc([N+](=O)[O-])ccc2N2CCOCC2)ccc1OC(F)F,-0.5,-14.4,-1.9,-84.5,84.5*,0.5
CO[C@@H](CN(C)S(=O)(=O)c1ccc(F)cc1)[C@@H](C)CN(C(=O)Nc1ccccc1F)[C@@H](C)CO,52.6,/,/,/,/,4.4
CCNc1nc(SCC(N)=O)nc2sc3c(c12)CCN(C)C3,-40.3,-0.5,-4.9,23.4,-23.4,7.7
CC(=O)c1ccc(C(=O)N2CCC(CO)(Cc3cccc(C(F)(F)F)c3)CC2)cc1,-2.7,-15.2,-12.3,-62.9,62.9,/
COc1ccc(-c2c(-c3ccsc3)oc3ccc(N4CCOCC4)cc23)cc1,6.0,-14.9,0.7,-75.5,75.5*,-1.5
CCOc1cc(NC(=S)NC)c(OCC)cc1NC(=O)c1ccc(OC)cc1,-1.6,-4.5,-6.3,-81.8,81.8*,2.1
O=C(N/N=C/c1ccccc1C(=O)O)c1cccc(S(=O)(=O)N2CCOCC2)c1,-6.9,-7.4,-4.9,-0.8,0.8,-6.0
COCC(=O)N(C)C[C@H]1Oc2ncc(-c3ccc(F)cc3)cc2C(=O)N([C@H](C)CO)C[C@H]1C,-3.6,/,/,/,/,-16.9
O=C(Nc1nc(-c2ccccc2)cs1)c1ccc(N2CCOCC2)c([N+](=O)[O-])c1,/,-5.0,9.3,-78.6,78.6*,-0.8
O=C(NC(=S)NNC(=O)c1ccccc1O)c1cccc([N+](=O)[O-])c1,-1.2,5.3,-0.8,-109.3,109.2*,-5.7
